Laboratory results reported in ChEMBL document CHEMBL1149572, “2-Aryl-N-acyl indole derivatives as liver X receptor (LXR) agonists” (Bioorg Med Chem Lett, 2007).
Values belong to the molecule of their own block, whether it stands above or below them.

Assays:
[1] = target: T1, Oxysterols receptor LXR-beta (Homo sapiens, UniProt P55055); assay: Agonist activity at human LXRbeta receptor after 1 hr by HTRF cofactor recruitment assay; format: functional
T1 sequence (P55055 whole entry): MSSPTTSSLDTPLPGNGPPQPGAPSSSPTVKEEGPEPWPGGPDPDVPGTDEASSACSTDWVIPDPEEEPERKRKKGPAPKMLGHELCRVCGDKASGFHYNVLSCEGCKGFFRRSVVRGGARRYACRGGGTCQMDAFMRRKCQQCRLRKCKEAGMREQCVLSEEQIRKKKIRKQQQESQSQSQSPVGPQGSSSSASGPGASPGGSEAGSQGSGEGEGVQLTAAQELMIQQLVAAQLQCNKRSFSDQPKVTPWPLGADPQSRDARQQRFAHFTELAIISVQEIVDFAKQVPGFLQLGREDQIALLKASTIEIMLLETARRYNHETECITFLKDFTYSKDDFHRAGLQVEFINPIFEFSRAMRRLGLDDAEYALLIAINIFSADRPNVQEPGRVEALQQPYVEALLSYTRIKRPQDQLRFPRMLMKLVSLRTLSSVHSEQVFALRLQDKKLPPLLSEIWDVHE
Procedure, shortened: (§1)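 Cofactor recruitment was read by HTRF. Buffer was 50 mM Tris pH 7.5 with 50 mM KCl, 1 mM EDTA, 0.1% BSA and 1 mM DTT. Mixtures were shaken for 1 h at room temperature. Values are means of duplicates from a single experiment.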

HepG2 [2] = assay: Induction of SREBP1c gene expression in HepG2 cells at 10 uM relative to control; format: functional, Homo sapiens
THP-1 [3] = assay: Induction of cholesterol efflux in THP1 cells at 10 uM relative to control; format: functional, Homo sapiens
Procedure, shortened: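 THP-1 cells differentiated to macrophages with 200 nM PMA for 30 h. Labelled with 1,2-3H(N)-cholesterol for 18 h alongside acLDL and 200 nM PMA. Exposed to vehicle or compound for 6 h in serum-free medium with 2 mg/ml BSA, then 18 h more with apoA-I added. Supernatant radioactivity read as fold-induction over vehicle. Mean of triplicates, single experiment.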

THP-1 [4] = assay: Induction of ABCA1 gene expression in THP1 cells at 10 uM relative to control; format: functional, Homo sapiens
[5] = target: T1, Oxysterols receptor LXR-beta; assay: Agonist activity at human LXRbeta receptor transfected in COS7 cells after 16 hrs by reporter transactivation assay relative to GW-3965; format: functional, cell-based; conditions: cos-7
Procedure, shortened: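 COS-7 cells were transfected for 24 h with human LXRb, RXRa and an LXR-response-element luciferase reporter, then exposed to vehicle or compound for 16 h. Luciferase in the lysate was quantified and expressed as percent of the maximum induction given by GW3965. Values come from quadruplicates in a single experiment.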

HepG2 [6] = assay: Induction of Lipogenesis in HepG2 cells at 10 uM relative to control; format: functional, Homo sapiens
Procedure, shortened: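 HepG2 cells pre-treated with vehicle or compound for 24 h, then given [14C]-glycerol and cultured a further 48 h. Cellular triglycerides extracted, separated by TLC and quantified by phosphorimaging. Lipogenesis expressed as fold-induction over vehicle-only control. Mean of triplicate samples, single experiment.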

[7] = target: T2, Oxysterols receptor LXR-alpha (Homo sapiens, UniProt Q13133); assay: Agonist activity at human LXRalpha receptor after 1 hr by HTRF cofactor recruitment assay; format: functional; procedure, shortened: as §1
T2 sequence (Q13133 whole entry): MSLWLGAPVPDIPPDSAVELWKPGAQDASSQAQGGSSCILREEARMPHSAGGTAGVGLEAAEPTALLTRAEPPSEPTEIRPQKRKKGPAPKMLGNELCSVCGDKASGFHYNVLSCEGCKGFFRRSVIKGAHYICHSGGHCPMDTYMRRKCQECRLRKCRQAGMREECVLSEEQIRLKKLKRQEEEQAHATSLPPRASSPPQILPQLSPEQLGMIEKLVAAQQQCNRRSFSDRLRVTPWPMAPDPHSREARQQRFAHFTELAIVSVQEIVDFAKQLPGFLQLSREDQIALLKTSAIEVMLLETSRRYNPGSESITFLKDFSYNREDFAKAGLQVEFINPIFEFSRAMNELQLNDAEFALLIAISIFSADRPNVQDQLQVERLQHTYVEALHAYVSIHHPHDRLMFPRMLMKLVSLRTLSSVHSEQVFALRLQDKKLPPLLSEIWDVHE

[8] = target: T1, Oxysterols receptor LXR-beta; assay: Agonist activity at human LXRbeta receptor transfected in COS7 cells after 16 hrs by reporter transactivation assay; format: functional, cell-based, COS-7
Procedure, shortened: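 COS-7 cells were co-transfected for 24 h with human LXRb, RXRa and a luciferase reporter carrying three tandem LXR response elements. Cells were then treated with vehicle or compound for 16 h, and luciferase activity was measured in the lysate. EC50 was calculated from means of quadruplicates in a single experiment.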

THP-1 [9] = assay: Induction of cholesterol efflux in THP1 cells; format: functional, cell-based; conditions: Homo sapiens

Compound: CC(C)(C)OC(=O)n1c(-c2ccc3c(c2)CC(NS(=O)(=O)c2ccccc2)C3)cc2ccccc21 (centres undefined)
Ratio (HepG2 [2]): 3.1
Ratio (THP-1 [3]): 1.6
Ratio (THP-1 [4]): 8.4
Efficacy [5]: 43%
Ratio (HepG2 [6]): 3.1

Compound: CC(C)(C)OC(=O)n1c(-c2cccc(CCNS(=O)(=O)c3ccccc3)c2)cc2ccccc21
EC50 [1]: 0.42 µM

Compound: CC(C)(C)OC(=O)n1c(-c2ccc(CCCO)cc2)cc2ccccc21
EC50 [1]: 0.38 µM

Compound: CC(C)(C)OC(=O)n1c(-c2ccc(OCCO)cc2)cc2ccccc21
EC50 [1]: 0.42 µM

Compound: CC(C)(C)OC(=O)n1c(-c2ccc(CN)cc2)cc2ccccc21
EC50 [1]: 5.6 µM

Compound: CC(C)(C)OC(=O)n1c(-c2ccc(/C=C/C(N)=O)cc2)cc2ccccc21
EC50 [1]: 4.9 µM

Compound: CNC(=O)CCc1ccc(-c2cc3ccccc3n2C(=O)OC(C)(C)C)cc1
EC50 [1]: 0.49 µM

Compound: CC(C)(C)OC(=O)n1c(-c2ccc(CCC(N)=O)cc2)cc2ccccc21
Ratio (HepG2 [2]): 4
Ratio (THP-1 [3]): 1.9
EC50 [7]: 1.11 µM
EC50 [8]: 0.285 µM
EC50 (THP-1 [9]): 2.4 µM
EC50 [1]: 0.057 µM
Ratio (THP-1 [4]): 5.7
Efficacy [5]: 70%
Ratio (HepG2 [6]): 2.7

Compound: CC(C)CNC(=O)CCc1ccc(-c2cc3ccccc3n2C(=O)OC(C)(C)C)cc1
EC50 [1]: 1.51 µM

Compound: CC(C)(C)OC(=O)n1c(-c2ccc(CCNS(=O)(=O)c3cccs3)cc2)cc2ccccc21
EC50 [1]: 0.058 µM

Compound: O=C(O)Cc1cccc(OCCCN(Cc2cccc(C(F)(F)F)c2Cl)CC(c2ccccc2)c2ccccc2)c1
Ratio (HepG2 [2]): 5.2
Ratio (THP-1 [3]): 1.8
Ratio (THP-1 [4]): 10.7
Efficacy [5]: 100%
Ratio (HepG2 [6]): 2.7

The next lines start with results.

EC50 [1]: 0.35 µM
Compound: CC(C)(C)OC(=O)n1c(-c2ccc(CCCNS(=O)(=O)c3ccccc3)cc2)cc2ccccc21

EC50 [1]: 0.23 µM
Compound: CC(C)(C)OC(=O)n1c(-c2ccc(CCc3ccc(-c4ccccn4)s3)cc2)cc2ccccc21

EC50 [1]: 1.8 µM
Compound: CC(C)(C)OC(=O)n1c(-c2ccc(CNC(=O)c3ccccc3)cc2)cc2ccccc21

EC50 [1]: 0.22 µM
Compound: CC(C)(C)OC(=O)n1c(-c2ccc(CNS(=O)(=O)c3ccccc3)cc2)cc2ccccc21

EC50 [1]: 0.36 µM
Compound: CC(C)(C)OC(=O)n1c(-c2ccc(CCCNC(=O)c3ccccc3)cc2)cc2ccccc21

EC50 [1]: 1.78 µM
Compound: CC(C)(C)OC(=O)n1c(-c2ccc(CCC(=O)Nc3ccccc3)cc2)cc2ccccc21

EC50 [1]: 0.3 µM
Compound: CC(C)(C)OC(=O)n1c(-c2ccc(CC#N)cc2)cc2ccccc21

EC50 [1]: 1.78 µM
Compound: O=C(NCCc1ccc(-c2cc3ccccc3n2C(=O)c2ccccc2)cc1)c1ccccc1

EC50 [1]: 1.75 µM
Compound: CC(C)(C)OC(=O)n1c(-c2ccc(CCNC(=O)c3ccccc3)cc2)cc2ccccc21

EC50 [1]: 0.12 µM
Compound: CC(C)(C)OC(=O)n1c(-c2ccc(CCNS(=O)(=O)c3ccccc3)cc2)cc2ccccc21

EC50 [1]: 1.32 µM
Compound: CC(C)(C)OC(=O)n1c(-c2ccc(NS(=O)(=O)c3ccccc3)cc2)cc2ccccc21

EC50 [7]: 0.22 µM
EC50 [8]: 0.042 µM
EC50 (THP-1 [9]): 0.051 µM
EC50 [1]: 0.012 µM
Efficacy [5]: 39%
Compound: N#CCCc1ccc(-c2cc3ccccc3n2C(=O)c2ccccc2)cc1
Ratio (HepG2 [2]): 5.3
Ratio (THP-1 [3]): 1.7
Ratio (THP-1 [4]): 10.3
Ratio (HepG2 [6]): 4

EC50 [7]: 1.19 µM
EC50 [8]: 0.576 µM
EC50 (THP-1 [9]): 2.47 µM
EC50 [1]: 0.13 µM
Efficacy [5]: 45%
Compound: CC(C)(C)OC(=O)n1c(-c2ccc(CCC#N)cc2)cc2ccccc21
Ratio (HepG2 [2]): 2.5
Ratio (THP-1 [3]): 2.2
Ratio (THP-1 [4]): 6
Ratio (HepG2 [6]): 2.5

EC50 [7]: 1.15 µM
EC50 [8]: 4.58 µM
EC50 (THP-1 [9]): 7 µM
EC50 [1]: 0.22 µM
Efficacy [5]: 76%
Compound: CC(C)(C)OC(=O)n1c(-c2ccc(CCC(=O)O)cc2)cc2ccccc21
Ratio (THP-1 [3]): 1.4
Ratio (THP-1 [4]): 5.5
Ratio (HepG2 [6]): 1.2
